From ChEMBL document CHEMBL1154154, “Synthesis and pharmacological evaluation of 1,3,4-oxadiazole bearing bis(heterocycle) derivatives as anti-inflammatory and analgesic agents” (Eur J Med Chem, 2009)

Columns and labels:
Rattus norvegicus = assay: Antiinflammatory activity in albino rat assessed as inhibition of carrageenan-induced paw edema at 100 mg/kg, po administered 1 hr prior to carrageenen challenge measured after 3 hrs relative to control; assay type: functional
Method in brief: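 Four rats per group got 100 mg/kg po, 1 h before subplantar injection of 1% Type IV lambda carrageenan suspension into the right hind paw. Vehicle controls got 0.5% sodium carboxymethyl cellulose (10 mL/kg) and the positive control got ibuprofen 100 mg/kg. Paw volume was read by plethysmograph water displacement immediately and at 3 h. Edema was compared statistically with vehicle controls as percent inhibition.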

Mus musculus = assay: Analgesic activity in albino mouse assessed as reduction in acetic acid-induced writhing response at 100 mg/kg, po administered 1 hr prior to acetic acid challenge relative to control; assay type: functional; set-up: scale not given: the % may be the effect or the level left
Method in brief: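 Six mice per group got compound po at 100 mg/kg, 1 h before ip 0.6% acetic acid (10 mL/kg). Total writhes were counted over an observation window starting 5 min after the acetic acid injection. Aspirin at 100 mg/kg po was the positive control.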

In the case of `CC(C)Cc1ccc(C(C)C(=O)O)cc1` (configuration not stated) [IBUPROFEN], the inhibition in vivo at 100 mg/kg (Rattus norvegicus) was 70.7%.
`CC(=O)Oc1ccccc1C(=O)O` [ASPIRIN] was tested, and the Activity (Mus musculus) was 57.3%.
